Assay [1] deals with T1, P2X purinoceptor 4 (Homo sapiens) (UniProt Q99571).
T1 sequence (whole entry): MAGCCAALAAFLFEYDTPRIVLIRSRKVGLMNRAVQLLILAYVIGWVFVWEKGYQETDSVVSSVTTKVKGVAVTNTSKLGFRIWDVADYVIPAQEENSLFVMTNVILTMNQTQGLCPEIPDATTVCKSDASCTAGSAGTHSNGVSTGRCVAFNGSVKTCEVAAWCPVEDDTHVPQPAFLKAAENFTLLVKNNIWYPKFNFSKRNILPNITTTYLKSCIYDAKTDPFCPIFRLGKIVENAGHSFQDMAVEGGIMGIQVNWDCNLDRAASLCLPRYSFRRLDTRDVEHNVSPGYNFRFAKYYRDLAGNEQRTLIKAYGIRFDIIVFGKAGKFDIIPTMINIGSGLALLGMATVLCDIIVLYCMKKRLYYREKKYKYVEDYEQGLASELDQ
Nature of the assay: Antagonist activity at human P2X4 receptor expressed in human 1321N1 cells assessed as inhibition of ATP-induced cytosolic calcium influx at 100 uM preincubated for 30 mins followed by ATP addition by Fluo-4 AM dye-based fluorescence assay. In kind it is cell-based. The method, boiled down: (§1)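 Human P2X4 stably transfected into 1321N1 astrocytoma cells. Inhibition of ATP-induced calcium influx measured as in earlier work. Compounds were first screened at a single high concentration, chosen according to their solubility.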

The target of assay [2] is T2, P2X purinoceptor 4 (Homo sapiens, UniProt Q99571).
T2 sequence (Q99571 whole entry): T1 sequence (whole entry)
Nature of the assay: Antagonist activity at human P2X4 receptor expressed in human 1321N1 cells assessed as inhibition of ATP-induced cytosolic calcium influx preincubated for 30 mins followed by ATP addition by Fluo-4 AM dye-based fluorescence assay. It counts as cell-based. The method, boiled down: as §1

The nature of assay [3]: Selectivity ratio of IC50 for mouse P2X4 receptor to IC50 for human P2X4 receptor.
Assay [4] concerns the target T3, P2X purinoceptor 7 (Homo sapiens) (UniProt Q99572).
T3 sequence (whole entry): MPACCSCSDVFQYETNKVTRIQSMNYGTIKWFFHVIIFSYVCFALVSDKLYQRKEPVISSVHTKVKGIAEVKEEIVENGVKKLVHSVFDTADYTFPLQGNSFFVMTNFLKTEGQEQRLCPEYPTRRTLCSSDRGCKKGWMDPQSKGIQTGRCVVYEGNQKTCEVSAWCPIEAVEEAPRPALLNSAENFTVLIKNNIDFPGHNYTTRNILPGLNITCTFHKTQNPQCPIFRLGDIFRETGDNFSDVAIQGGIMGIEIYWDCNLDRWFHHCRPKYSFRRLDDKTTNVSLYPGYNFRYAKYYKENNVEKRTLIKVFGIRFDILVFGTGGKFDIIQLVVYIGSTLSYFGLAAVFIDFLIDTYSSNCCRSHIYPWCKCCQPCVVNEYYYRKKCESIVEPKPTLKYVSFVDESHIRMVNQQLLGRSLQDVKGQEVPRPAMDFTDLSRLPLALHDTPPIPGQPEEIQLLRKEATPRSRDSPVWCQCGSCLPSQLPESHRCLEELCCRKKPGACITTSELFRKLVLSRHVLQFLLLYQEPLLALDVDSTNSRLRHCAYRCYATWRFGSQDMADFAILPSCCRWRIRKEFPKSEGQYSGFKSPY
Nature of the assay: Antagonist activity at human P2X7 receptor expressed in human 1321N1 cells assessed as inhibition of ATP-induced cytosolic calcium influx at 100 uM preincubated for 30 mins followed by ATP addition by Fluo-4 AM dye-based fluorescence assay. In kind it is cell-based.

Assay [5] addresses T4, P2X purinoceptor 7 (Homo sapiens, UniProt Q99572).
T4 sequence (Q99572 whole entry): T3 sequence (whole entry)
Nature of the assay: Antagonist activity at human P2X7 receptor expressed in human 1321N1 cells assessed as inhibition of ATP-induced cytosolic calcium influx preincubated for 30 mins followed by ATP addition by Fluo-4 AM dye-based fluorescence assay. In kind it is cell-based.

For assay [6], the target named is T5, P2X purinoceptor 2 (Homo sapiens, UniProt Q9UBL9).
T5 sequence (Q9UBL9 whole entry): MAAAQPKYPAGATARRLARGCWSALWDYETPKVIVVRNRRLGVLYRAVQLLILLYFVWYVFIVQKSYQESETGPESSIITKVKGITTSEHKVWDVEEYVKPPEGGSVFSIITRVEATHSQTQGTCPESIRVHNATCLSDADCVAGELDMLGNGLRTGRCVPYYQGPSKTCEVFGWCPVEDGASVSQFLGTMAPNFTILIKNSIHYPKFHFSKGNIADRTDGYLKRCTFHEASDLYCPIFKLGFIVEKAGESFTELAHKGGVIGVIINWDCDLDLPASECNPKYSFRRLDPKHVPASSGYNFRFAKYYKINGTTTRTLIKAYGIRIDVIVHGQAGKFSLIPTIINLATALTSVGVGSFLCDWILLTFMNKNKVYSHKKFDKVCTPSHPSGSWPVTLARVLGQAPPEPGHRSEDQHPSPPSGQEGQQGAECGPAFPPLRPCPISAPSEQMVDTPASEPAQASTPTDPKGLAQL
Nature of the assay: Antagonist activity at human P2X2 receptor expressed in human 1321N1 cells assessed as inhibition of ATP-induced cytosolic calcium influx preincubated for 30 mins followed by ATP addition by Fluo-4 AM dye-based fluorescence assay. It counts as cell-based.

Assay [7] addresses T1, P2X purinoceptor 4 (Homo sapiens). Nature of the assay: Antagonist activity at human P2X4 receptor expressed in human 1321N1 cells assessed as inhibition of ATP-induced cytosolic calcium influx at 10 uM preincubated for 30 mins followed by ATP addition by Fluo-4 AM dye-based fluorescence assay. It counts as cell-based. The method, boiled down: as §1
Assay [8] deals with T6, P2X purinoceptor 4 (Mus musculus) (UniProt Q9JJX6).
T6 sequence (whole entry): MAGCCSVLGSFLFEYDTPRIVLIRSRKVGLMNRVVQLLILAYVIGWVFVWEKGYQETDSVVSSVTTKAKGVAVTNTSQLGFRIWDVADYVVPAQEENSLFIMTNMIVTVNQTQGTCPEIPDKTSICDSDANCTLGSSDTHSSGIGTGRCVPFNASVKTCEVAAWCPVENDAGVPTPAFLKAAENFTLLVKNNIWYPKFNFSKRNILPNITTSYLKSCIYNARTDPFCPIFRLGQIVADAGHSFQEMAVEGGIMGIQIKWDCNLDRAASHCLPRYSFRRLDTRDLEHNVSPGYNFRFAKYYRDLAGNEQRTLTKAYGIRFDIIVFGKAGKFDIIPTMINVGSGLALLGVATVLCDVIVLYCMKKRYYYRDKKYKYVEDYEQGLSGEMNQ
The assay is described as follows: Antagonist activity at mouse P2X4 receptor assessed as inhibition of ATP-induced cytosolic calcium influx at 100 uM preincubated for 30 mins followed by ATP addition by Fluo-4 AM dye-based fluorescence assay.

Assay [9] deals with T1, P2X purinoceptor 4 (Homo sapiens). Nature of the assay: Negative allosteric modulation of human P2X4 receptor expressed in human 1321N1 cells assessed as reduction in ATP-induced cytosolic calcium influx at 3 to 30 uM. In kind it is cell-based. The method, boiled down: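 1321N1 astrocytoma cells stably expressing human P2X4. Full ATP concentration–response curves (10^-8 to 10^-3 M) for intracellular calcium, recorded without inhibitor and with three fixed modulator levels (3, 10, 30). ATP EC50 and maximal effect (Emax, %) were derived for each condition.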

Active and inactive are the calls of the source. No cut-off for these calls is given here.

Turning to `O=C(N1CCCC1)N1c2ccccc2C=Cc2ccccc21`, the inhibition was 98% in [1] and 33% in [4]. The IC50 is 34.1 µM in [2], more than 100 µM in [5] and more than 100 µM in assay [6]. Moreover, the Ratio IC50 in assay [3] was 3.

Turning to `O=C(N1CCCCC1)N1c2ccccc2C=Cc2ccccc21`, the inhibition in assay [1] was 72%; in assay [4], -10%. In addition, the concentration for half-maximal inhibition (IC50) in [2] was 13.7 µM; in assay [5], more than 100 µM; in assay [6], more than 100 µM. Further, in [3], the Ratio IC50 was 3.

In the case of `CCCN(CCC)C(=O)N1c2ccccc2C=Cc2ccccc21`, the results for the inhibition in assay [7] and in assay [8] were 49% and 38%, respectively. For the same compound, the IC50 was 7.78 µM in assay [2], more than 100 µM in assay [5] and more than 100 µM in assay [6]. For the same compound, the Ratio IC50 in assay [3] was found to be 3.

Turning to `CC(C)N(C(=O)N1c2ccccc2C=Cc2ccccc21)C(C)C`, in assay [7], the inhibition was 71%. Further, the half-maximal inhibitory concentration (IC50) in assay [2] is 3.44 µM; in [5], 95.2 µM; in [6] it was more than 100 µM. Further, the result in assay [9] was Active. Further, the Ratio IC50 in assay [3] amounted to 3.

As for `O=C(NC1CCCCC1)N1c2ccccc2C=Cc2ccccc21`, in assay [1], the inhibition is 100%. Further, the IC50 is 33.8 µM in [2], 40.8 µM in [5] and more than 100 µM in assay [6]. The Ratio IC50 in assay [3] is 3.

With `CCN(CC)C(=O)N1c2ccccc2C=Cc2ccccc21`, the results for the inhibition in [1] and in assay [8] were 95% and 27%, respectively. Besides, the IC50 in assay [2] was 11.4 µM; in assay [5], 69.8 µM; in [6], more than 100 µM.

The inhibition is the change of the read-out against control, counted positive when it falls. By IC50 is commonly meant the concentration that gives 50% inhibition.

(Values after ChEMBL document CHEMBL3102848, “Carbamazepine derivatives with P2X4 receptor-blocking activity” (Bioorg Med Chem, 2014).)
